Activity calls are given as the source filed them. The rule behind the calls is not given here.
Experiments:
Rattus norvegicus [1] = organism: Rattus norvegicus; test: Agonist/antagonist and antinociceptive profile was assessed in a hotplate assay.; type: functional
Rattus norvegicus [2] = organism: Rattus norvegicus; test: Tail-flick assay was performed to determine antinociceptive profile of the compound.; type: functional; design: unit not given here
Rattus norvegicus [3] = test: Antagonist and antinociceptive profile was evaluated in a paraphenylquinone assay after subcutaneous injection.; type: functional
D(2) dopamine receptor [4] = biological target: T1, D(2) dopamine receptor (Rattus norvegicus, UniProt P61169); test: Neuroleptic activity in terms of [3H]spiroperidol binding to Dopamine receptor D2 in rat striatal membrane.; type: cell membranes
In short: (§1)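 Striatal membranes from male Sprague-Dawley rats (1.4 mg protein/mL) were used in 50 mM Tris-HCl pH 7.1 with 0.1% ascorbate, 10 μM pargyline, 120 mM NaCl, 5 mM KCl and 1 mM each of CaCl2 and MgCl2. Incubation was with […], 20 min at 37 °C. Nonspecific binding was defined by 10⁻⁶ M haloperidol, with filtration and scintillation counting.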

Rattus norvegicus [5] = test: Effective dose for apomorphine induced circling behavior was determined in rats after subcutaneous administration of the compound.; type: functional
Monkey [6] = test: Antagonist action in tail-flick antagonism vs morphine, in rhesus monkeys. Compound was injected subcutaneously; Not active; type: functional, organism-based; settings: Cercopithecidae
Mu-type opioid receptor [7] = biological target: T2, Mu-type opioid receptor (Rattus norvegicus, UniProt P33535); test: Opioid activity in terms of inhibition of [3H]dihydromorphine binding to Opioid receptor mu 1 in rat brain membrane.; type: cell membranes
In short: (§2)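 Whole-brain membranes, cerebellum removed, from male Sprague-Dawley rats (1 mg protein/mL) in 50 mM Tris-HCl pH 7.4 were preincubated 60 min at 25 °C. [3H]dihydromorphine was added to a […], with varying drug concentrations, for 60 min at 25 °C. Nonspecific binding was defined by 10⁻⁵ M naloxone, with GF/B filtration and scintillation counting.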

Monkey [8] = test: Antagonist action in tail-flick antagonism vs morphine, in rhesus monkeys. Compound was injected subcutaneously.; type: functional; settings: Cercopithecidae, in Macaca mulatta, sc
Mu-type opioid receptor [9] = biological target: T2, Mu-type opioid receptor; test: Opioid activity in terms of inhibition of [3H]dihydromorphine binding to opioid receptor mu in rat brain membrane.; type: cell membranes; in short: as §2
D(2) dopamine receptor [10] = biological target: T1, D(2) dopamine receptor; test: Neuroleptic activity in terms of [3H]spiroperidol binding to dopamine receptor D2 in rat striatal membrane.; type: cell membranes; in short: as §1
Rattus norvegicus [11] = test: Effective dose for apomorphine induced circling behavior was determined in rats after subcutaneous administration of the compound; type: functional; settings: sc
Monkey [12] = test: Antagonist action in tail-flick antagonism vs morphine, in rhesus monkeys, compound was injected subcutaneously; Not Active; type: functional, organism-based; settings: Cercopithecidae
Rattus norvegicus [13] = organism: Rattus norvegicus; test: Agonist/antagonist and antinociceptive profile was assessed in a hotplate assay
Rattus norvegicus [14] = test: Antagonist and antinociceptive profile was evaluated in a paraphenylquinone assay after subcutaneous injection; settings: sc
[15] = Rattus norvegicus, read-out: ED50
[16] = Rattus norvegicus, sc, read-out: ED50

T1 sequence (P61169 whole entry): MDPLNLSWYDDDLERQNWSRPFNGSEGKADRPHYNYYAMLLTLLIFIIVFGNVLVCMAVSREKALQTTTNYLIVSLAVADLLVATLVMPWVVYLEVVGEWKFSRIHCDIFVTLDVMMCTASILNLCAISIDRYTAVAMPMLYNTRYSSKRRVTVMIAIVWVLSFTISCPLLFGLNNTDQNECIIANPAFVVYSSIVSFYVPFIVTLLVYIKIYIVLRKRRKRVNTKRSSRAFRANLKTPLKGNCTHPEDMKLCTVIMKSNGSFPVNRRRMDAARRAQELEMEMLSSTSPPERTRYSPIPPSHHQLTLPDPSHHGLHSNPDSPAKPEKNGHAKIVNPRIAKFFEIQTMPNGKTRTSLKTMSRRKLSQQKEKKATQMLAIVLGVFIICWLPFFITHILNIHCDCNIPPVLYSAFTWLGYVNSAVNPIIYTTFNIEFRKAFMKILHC
T2 sequence (P33535 whole entry): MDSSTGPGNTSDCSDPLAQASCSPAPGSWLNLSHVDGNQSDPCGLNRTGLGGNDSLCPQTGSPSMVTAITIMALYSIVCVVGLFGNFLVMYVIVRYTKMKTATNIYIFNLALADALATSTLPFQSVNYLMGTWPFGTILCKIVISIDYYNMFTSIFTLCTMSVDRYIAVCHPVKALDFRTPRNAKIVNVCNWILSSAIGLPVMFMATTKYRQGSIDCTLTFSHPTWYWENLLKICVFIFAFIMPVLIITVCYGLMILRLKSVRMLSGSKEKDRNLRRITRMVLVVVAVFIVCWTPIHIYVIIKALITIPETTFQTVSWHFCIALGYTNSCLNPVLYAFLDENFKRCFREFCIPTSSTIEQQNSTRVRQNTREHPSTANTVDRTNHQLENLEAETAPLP

With CCC(=O)O[C@]1(c2ccccc2)CCN(CCCC(=O)c2ccc(F)cc2)C[C@H]1C the ED50 (Rattus norvegicus [1]; [15]) was > 72.9 µmol/kg, the Activity (Rattus norvegicus [2]) was >60.8 and the ED50 (Rattus norvegicus [3]; [16]) was 2.9 µmol/kg. The IC50 (D(2) dopamine receptor [4]) was 147 nM, the ED50 (Rattus norvegicus [5]; [16]) was > 12 µmol/kg and the ED50 (Monkey [6]) was “inactive”.

For CCC(=O)O[C@@]1(c2ccccc2)CCN(CCCC(=O)c2ccc(F)cc2)CC1C (mixture of isomers), the ED50 (Rattus norvegicus [1]; [15]) was 1.6 µmol/kg, the Activity (Rattus norvegicus [2]) was 1.7 and the ED50 (Rattus norvegicus [3]; [16]) was 0.2 µmol/kg. For the same compound, the IC50 (D(2) dopamine receptor [4]) was 53.8 nM, the IC50 (Mu-type opioid receptor [7]) was 9.5 nM and the ED50 (Monkey [8]) was > 60.8 µmol/kg. The ED50 (Rattus norvegicus [5]) was 3.9 µM/kg.

In the case of CCC(=O)O[C@@]1(c2ccccc2)CCN(CCCC(=O)c2ccc(F)cc2)CC1C (single isomer, unassigned; (+)), the ED50 (Rattus norvegicus [1]) is reported as 0.9 µM/kg, the Activity (Rattus norvegicus [2]) is reported as 0.8 and the ED50 (Rattus norvegicus [3]) is reported as 0.2 µM/kg. The IC50 (Mu-type opioid receptor [9]) was 6.1 nM, the IC50 (D(2) dopamine receptor [10]) was 43.3 nM and the ED50 (Rattus norvegicus [5]) was 1.6 µM/kg.

O=C(CCCN1CCC(O)(c2ccc(Cl)cc2)CC1)c1ccc(F)cc1 [HALOPERIDOL] showed an ED50 (Rattus norvegicus [11]) of 0.1 µmol/kg.

With CN1CC[C@]23c4c5ccc(O)c4O[C@H]2[C@@H](O)C=C[C@H]3[C@H]1C5 [MORPHINE] the ED50 (Monkey [12]) was “inactive”, the ED50 (Rattus norvegicus [13]) was 2.9 µmol/kg and the Activity (Rattus norvegicus [2]) was 10.6. It also gave an ED50 (Rattus norvegicus [14]) of 0.4 µmol/kg.
